The subject of assay [1] is MIA PaCa-2. In words: Cytotoxicity against human MIA PaCa2 cells assessed as reduction in cell viability at 25 nM in presence of Cu2+ and BCPS incubated for 24 hrs by trypan blue assay. The format is functional, cell-based. The procedure, abridged: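 MIAPACA2 cells were given 25 nM compound plus 20 μM Cu(II) for 24 h, with or without the membrane-impermeable copper chelator bathocuproine disulfonate (300 μM). Viable cells were measured by trypan blue exclusion on a Vi-Cell counter.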

Assay [2] relates to MIA PaCa-2. Description: Cytotoxicity against human MIA PaCa2 cells assessed as reduction in cell viability 72 hrs by cell titer-glo luminescent cell viability assay. It counts as functional. The procedure, abridged:
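MIAPACA2 cells in conventional medium without copper supplement got serially diluted compound for 72 h. ATP content was read by CellTiter-Glo, and IC90 (90% proliferation inhibition vs DMSO control) was calculated.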

Assay [3] has as its system MIA PaCa-2. Description: Cytotoxicity against human MIA PaCa2 cells assessed as reduction in cell viability at 25 nM in presence of Zn2+ incubated for 72 hrs by cell titer-glo luminescent cell viability assay. It counts as functional, cell-based. The procedure, abridged: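 MIAPACA2 cells were exposed to compound for 72 h with 20 μM Fe(II) or Zn(II) supplement. Proliferation was read by CellTiter-Glo ATP luminescence.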

For another assay, the system named is Panc203. Description: Cytotoxicity against human Panc203 cells assessed as reduction in cell viability in presence of Cu2+ incubated for 72 hrs by cell titer-glo luminescent cell viability assay. The format is functional, cell-based. The settings on record: Panc203, 72 h. The procedure, abridged:
(§1)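 Cells were grown in DMEM or RPMI with 10% FBS, without antibiotics, at 37 °C, 20% O2, 5% CO2. Adherent lines were seeded at 500 cells/well. Serially diluted compound was given with 20 μM Cu(II) (CuCl2) for 72 h; leukemia models received pre-formed 1:1 copper complex. ATP was read by CellTiter-Glo luminescence. IC50 is relative to DMSO-treated cells.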

A further assay deals with PANC-03-27. In words: Cytotoxicity against human PANC-03-27 cells assessed as reduction in cell viability in presence of Cu2+ incubated for 72 hrs by cell titer-glo luminescent cell viability assay. It counts as functional, cell-based. The settings on record: PANC-03-27, 72 h. The procedure, abridged:
as §1
(In general: ATP-based viability assays read luminescence as a measure of living cells.)

The test system of another assay is PANC-1. In words: Cytotoxicity against human PANC-1 cells assessed as reduction in cell viability in presence of Cu2+ incubated for 72 hrs by cell titer-glo luminescent cell viability assay. The format is functional, cell-based. The conditions noted are these: PANC-1, 72 h. The procedure, abridged: as §1
Assay [4] is described as follows: Cytotoxicity against human A13A cells assessed as reduction in cell viability in presence of Cu2+ incubated for 72 hrs by cell titer-glo luminescent cell viability assay. The format is functional, cell-based. The procedure, abridged: as §1
The subject of assay [5] is MIA PaCa-2. Description: Induction of apoptosis in human MIA PaCa-2 cells assessed as increase in necrotic cells at 25 nM in presence of Cu2+ incubated for 72 hrs by annexin V and propidium iodide staining based flow cytometry analysis relative to control. The format is functional. The procedure, abridged:
(§2)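 Cells given 25 nM compound with or without 20 μM Cu(II) and/or the ATR inhibitor VE-822 at 250 nM for 72 h. Stained with annexin V-FITC and propidium iodide, then analysed on a five-laser flow cytometer to score viable, early apoptotic, late apoptotic and necrotic fractions against vehicle.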
On the technique in general: A flow cytometer gives signals particle by particle.

In assay [6] the test system is MIA PaCa-2. In words: Induction of apoptosis in human MIA PaCa-2 cells assessed as increase in late apoptotic cells at 25 nM in presence of Cu2+ and ATRi incubated for 72 hrs by annexin V and propidium iodide staining based flow cytometry analysis relative to control. The format is functional. The procedure, abridged: as §2
In assay [7] the test system is MIA PaCa-2. In words: Induction of apoptosis in human MIA PaCa-2 cells assessed as decrease in viable cells at 25 nM incubated for 72 hrs by annexin V and propidium iodide staining based flow cytometry analysis relative to control. It counts as functional. In outline:
as §2

The subject of assay [8] is MIA PaCa-2. Description: Induction of apoptosis in human MIA PaCa-2 cells assessed as increase in early apoptotic cells at 25 nM incubated for 72 hrs by annexin V and propidium iodide staining based flow cytometry analysis relative to control. The format is functional. The procedure, abridged:
as §2

Assay [9] concerns MIA PaCa-2. Description: Induction of apoptosis in human MIA PaCa-2 cells assessed as increase in caspase 3 cleavage at 10 nM in presence of Cu2+ incubated for 48 hrs by immunoblot assay. It counts as functional, cell-based. In outline: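 Treated with 10 nM compound plus 20 μM Cu(II). Lysed in RIPA buffer with protease and phosphatase inhibitors, then sonicated and centrifuged at 20 000g, 4 °C. Protein measured by micro BCA, and equal amounts run on bis-tris gels. Primary antibodies in 5% BSA/TBST; HRP-linked anti-rabbit or anti-mouse secondaries at 1:2500. Chemiluminescent detection on film; representative blot.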
(A western blot detects proteins with antibodies after separation by electrophoresis.)

The subject of assay [10] is MIA PaCa-2. In words: Induction of DNA damage in human MIA PaCa-2 cells assessed as decrease in CTP level at 25 nM in presence of Cu2+ incubated for 48 hrs by LC-MS/MS analysis. It counts as functional, cell-based. In outline:
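MIAPACA2 cells were given 25 nM compound plus 20 μM Cu(II) for 48 h in glucose-free DMEM with 10% dialyzed FBS and 11 mM [U-13C6]glucose. Nucleotide pools were quantified by LC-MS/MS with multiple reaction monitoring. Mean ± SD, n = 3, two-way ANOVA with Bonferroni correction.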

Assay [11] deals with MIA PaCa-2. In words: Induction of DNA damage in human MIA PaCa-2 cells assessed as decrease in UTP level at 25 nM in presence of Cu2+ incubated for 48 hrs by LC-MS/MS analysis. The format is functional, cell-based. The procedure, abridged: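 Cells in DMEM or RPMI with 10% FBS, 37 °C, 5% CO2. Treated with 25 nM compound plus 20 μM Cu(II) for 48 h. Nucleotide pools quantified by LC-MS/MS with multiple reaction monitoring. Cells were in glucose-free DMEM with 10% dialyzed FBS and 11 mM [U-13C6]glucose for 48 h, and glucose-labeled pools were compared. Mean ± SD, n = 3, two-way ANOVA with Bonferroni correction.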

Active and inactive are the calls of the source. The rule behind the calls is not given here.

Regarding `CN(C)C(=S)NN=Cc1nccc2cc(F)ccc12`, the result in the assay on MIA PaCa-2 [1], in the assay on MIA PaCa-2 [3], in the assay on MIA PaCa-2 [10] and in the assay with MIA PaCa-2 [11] was inactive. Besides, the IC90 in the assay with MIA PaCa-2 [2] was 111 nM. The IC50 (in the assay on Panc203; with PANC-03-27; with PANC-1; in assay [4]) was 1 nM throughout. Moreover, the Activity in the assay on MIA PaCa-2 [5] was determined as 4.86%; in the assay on MIA PaCa-2 [6], 42.7%; in the assay on MIA PaCa-2 [7], 94.9%; with MIA PaCa-2 [8], 1.85%. Besides, in the assay on MIA PaCa-2 [9], the outcome was Active.

In general, IC90 refers to the concentration needed for an effect of 90%. By IC50 is commonly meant the concentration that inhibits the measured activity by half.
